pIC50: −log10 of the molar value. Calls of active or inactive are those of the source. The calls are words filed in the database; no cut-off is given here.
Legend:
Oryza sativa = assay: Inhibition of alpha-glucosidase from rice at 1 mM at pH 4
In short: (§1)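 Glycosidase panel of commercial enzymes assayed at each enzyme's optimal pH with compound at 1 mM; percentage inhibition of enzyme activity calculated.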

[1] = molecular target: Glucoamylase (Aspergillus niger) (UniProt P69328); assay: Inhibition of amyloglucosidase from Aspergillus niger at 1 mM at pH 5; in short: as §1
Prunus dulcis = assay: Inhibition of beta-glucosidase from almond at 1 mM at pH 5; in short: as §1
U-266 = assay: Cytotoxicity against human U266 cells after 72 hrs by colorimetric assay; format: functional, cell-based; conditions: Homo sapiens, U-266, 72 h; read-out: IC50
In short: (§2)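 Cells grown in McCoy's medium (adherent lines) or RPMI-1640 (U266), each with 10% FBS, L-glutamine and antibiotics, at 37 °C in 5% CO₂. Compound dissolved as a 100 mM DMSO stock, final DMSO ≤0.4%. Cells were exposed for 72 h across a 10^-2 to 400 µM range. Viability was read by CellTiter 96 Aqueous (2–4 h incubation, absorbance 490 nm). Triplicate wells; IC50 from curve fitting.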

PC-3 = assay: Cytotoxicity against human PC3 cells after 72 hrs by colorimetric assay; format: functional, cell-based; conditions: Homo sapiens, PC-3, 72 h; read-out: IC50; in short: as §2
MCF7 [2] = assay: Cytotoxicity against human MCF7 cells after 72 hrs by colorimetric assay; format: functional, cell-based; conditions: Homo sapiens, MCF7, 72 h; read-out: IC50; in short: as §2
BT-474 = assay: Cytotoxicity against human BT474 cells after 72 hrs by colorimetric assay; format: functional, cell-based; conditions: Homo sapiens, BT-474, 72 h; read-out: IC50; in short: as §2
SK-BR-3 [3] = assay: Cell cycle arrest in human SKBR3 cells by accumulation of cells at G1 phase at 50 uM after 48 hrs by propidium iodide-staining based flow cytometry (reference value: 54%); format: functional
SK-BR-3 [4] = assay: Decrease in CDC25 mRNA level in human SKBR3 cells at 50 uM after 12 hrs by TLDA; format: functional, cell-based
In short: (§3)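 SKBR3 or MCF7 cells, 2×10⁵/well, treated with 50 µM for 12 h. Total RNA was column-purified and reverse-transcribed with random hexamers, then assayed on TaqMan low-density arrays. Expression was normalised to RPLP0, with fold change versus DMSO-vehicle cells calculated as 2^-ΔΔCT. Q-PCR run in duplicate per gene.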

SK-BR-3 [5] = assay: Decrease in cyclinE1 mRNA level in human SKBR3 cells at 50 uM after 12 hrs by TLDA; format: functional, cell-based
In short: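 SKBR3 and MCF7 cells seeded at 2 × 10⁵ per well, treated 12 h with 50 µM compound (DMSO stock); total RNA extracted, cDNA made with random hexamers, gene expression profiled by TaqMan low-density arrays (qPCR, duplicate per gene). Normalised to RPLP0; fold change versus DMSO vehicle-treated cells, calculated as 2^-ΔΔCT.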

MCF7 [6] = assay: Decrease in CDC25 mRNA level in human MCF7 cells at 50 uM after 12 hrs by TLDA; format: functional, cell-based; in short: as §3
Jurkat = assay: Cytotoxicity in human Jurkat cells overexpressing Bcl2 assessed as cell death at 50 uM after 72 hrs by propidium iodide-staining based flow cytometry; format: functional
In short: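 Jurkat T cells stably overexpressing Bcl-2, plus vector controls, in RPMI-1640 with 10% FBS. Seeded at 4×10⁴ per well and treated for 72 h with 40 µM etoposide, 2 µM doxorubicin or 50 µM compound. Dead cells counted by propidium iodide staining and flow cytometry; means of triplicates with SD.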

[7] = Cytotoxicity in human multiple myeloma cells assessed as pre-necrotic cells at 100 uM after 24 hrs by annexin V/propidium iodide staining based flow cytometry (reference value: 42.1%); format: functional, Multiple myeloma cell
[8] = Cytotoxicity in human B-CLL assessed as viable cells at 50 uM after 24 hrs by annexin V/propidium iodide staining based flow cytometry (reference value: 65.8 to 78%); format: functional; conditions: read-out: Activity
[9] = Cytotoxicity in human B-CLL assessed as late apoptotic/necrotic cells at 50 uM after 24 hrs by annexin V/propidium iodide staining based flow cytometry (reference value: 10 to 14.7%); format: functional
[10] = Cytotoxicity in human B-CLL assessed as late apoptotic/necrotic cells at 100 uM after 24 hrs by annexin V/propidium iodide staining based flow cytometry (reference value: 10 to 14.7%); format: functional
[11] = Cytotoxicity in human B-CLL assessed as late apoptotic/necrotic cells at 200 uM after 24 hrs by annexin V/propidium iodide staining based flow cytometry (reference value: 10 to 14.7%); format: functional
[12] = Cytotoxicity in human B-CLL assessed as pre-necrotic cells at 50 uM after 24 hrs by annexin V/propidium iodide staining based flow cytometry (reference value: 1.3 to 3.7%); format: functional
[13] = Cytotoxicity in human B-CLL assessed as pre-necrotic cells at 200 uM after 24 hrs by annexin V/propidium iodide staining based flow cytometry (reference value: 1.3 to 3.7%); format: functional
[14] = molecular target: Alpha-galactosidase (Coffea arabica) (UniProt Q42656); assay: Inhibition of alpha-galactosidase from coffee beans at 1 mM at pH 6; in short: as §1
[15] = molecular target: T1, Beta-galactosidase (Aspergillus oryzae) (UniProt Q2U7N3); assay: Inhibition of beta-galactosidase from Aspergillus oryzae at 1 mM at pH 4; in short: as §1
T1 sequence (whole entry): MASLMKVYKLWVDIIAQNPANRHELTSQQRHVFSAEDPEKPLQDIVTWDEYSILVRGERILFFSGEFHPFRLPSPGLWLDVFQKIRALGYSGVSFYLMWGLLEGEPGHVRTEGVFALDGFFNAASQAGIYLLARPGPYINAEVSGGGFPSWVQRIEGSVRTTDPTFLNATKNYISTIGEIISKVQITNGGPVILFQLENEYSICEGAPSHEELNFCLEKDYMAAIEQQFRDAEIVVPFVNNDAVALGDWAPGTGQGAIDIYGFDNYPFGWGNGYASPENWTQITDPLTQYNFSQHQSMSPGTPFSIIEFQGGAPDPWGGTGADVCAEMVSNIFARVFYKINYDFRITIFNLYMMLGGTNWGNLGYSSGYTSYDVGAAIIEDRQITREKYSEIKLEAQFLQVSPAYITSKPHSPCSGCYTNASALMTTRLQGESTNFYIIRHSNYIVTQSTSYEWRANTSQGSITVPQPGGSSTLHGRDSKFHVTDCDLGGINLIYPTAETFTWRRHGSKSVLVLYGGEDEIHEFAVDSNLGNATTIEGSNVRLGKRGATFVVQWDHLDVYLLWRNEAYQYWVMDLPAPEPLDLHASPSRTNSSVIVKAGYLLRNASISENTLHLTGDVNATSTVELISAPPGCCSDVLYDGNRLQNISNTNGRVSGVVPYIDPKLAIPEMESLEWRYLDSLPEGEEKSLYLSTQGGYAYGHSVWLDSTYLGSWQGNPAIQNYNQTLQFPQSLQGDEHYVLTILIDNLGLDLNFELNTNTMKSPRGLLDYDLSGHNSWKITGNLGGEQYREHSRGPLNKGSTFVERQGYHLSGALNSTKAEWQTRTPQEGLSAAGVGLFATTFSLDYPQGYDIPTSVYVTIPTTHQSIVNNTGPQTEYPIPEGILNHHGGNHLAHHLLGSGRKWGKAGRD

Saccharomyces cerevisiae = assay: Inhibition of alpha-glucosidase from yeast at 1 mM at pH 7; in short: as §1

Chain of Alpha-galactosidase (Coffea arabica) (Q42656 16-378 limits assumed): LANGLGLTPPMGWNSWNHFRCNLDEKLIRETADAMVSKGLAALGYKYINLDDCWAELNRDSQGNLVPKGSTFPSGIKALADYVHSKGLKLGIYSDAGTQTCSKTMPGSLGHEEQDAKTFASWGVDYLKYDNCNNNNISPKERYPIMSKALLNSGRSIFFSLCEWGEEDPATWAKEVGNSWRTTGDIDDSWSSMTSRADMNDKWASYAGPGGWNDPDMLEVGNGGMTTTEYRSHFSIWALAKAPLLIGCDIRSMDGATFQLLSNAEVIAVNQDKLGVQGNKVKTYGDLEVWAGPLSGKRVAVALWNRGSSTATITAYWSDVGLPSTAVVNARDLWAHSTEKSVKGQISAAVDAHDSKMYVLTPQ
Chain of Glucoamylase (Aspergillus niger) (P69328 whole entry): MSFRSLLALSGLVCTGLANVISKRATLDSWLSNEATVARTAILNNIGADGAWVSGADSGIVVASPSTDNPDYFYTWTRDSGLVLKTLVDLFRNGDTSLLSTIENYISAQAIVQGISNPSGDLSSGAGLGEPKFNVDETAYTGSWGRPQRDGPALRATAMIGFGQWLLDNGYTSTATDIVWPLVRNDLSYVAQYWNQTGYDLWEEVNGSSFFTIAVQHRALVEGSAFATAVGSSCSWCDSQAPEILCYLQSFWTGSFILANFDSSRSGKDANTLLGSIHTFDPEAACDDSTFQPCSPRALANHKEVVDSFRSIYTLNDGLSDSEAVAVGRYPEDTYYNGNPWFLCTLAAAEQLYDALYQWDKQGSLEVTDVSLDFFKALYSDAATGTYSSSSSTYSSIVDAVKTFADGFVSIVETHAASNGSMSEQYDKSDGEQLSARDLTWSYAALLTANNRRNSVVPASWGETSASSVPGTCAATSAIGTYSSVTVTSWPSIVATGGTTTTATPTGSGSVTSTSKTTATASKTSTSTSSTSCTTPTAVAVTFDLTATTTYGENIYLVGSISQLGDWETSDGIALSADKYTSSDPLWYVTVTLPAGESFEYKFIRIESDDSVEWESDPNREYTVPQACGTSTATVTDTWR

inhibition (Oryza sativa): < 10%
inhibition [1]: < 10%
inhibition (Prunus dulcis): 50%
inhibition [14]: < 10%
inhibition [15]: < 10%
inhibition (Saccharomyces cerevisiae): < 10%
SMILES: OC[C@H](NC[C@H]1NC[C@H](O)[C@@H]1O)c1ccc(-c2ccc(C(F)(F)F)cc2)cc1
pIC50 (U-266): 4.30
pIC50 (PC-3): 3.88
pIC50 (MCF7 [2]): 4.11
pIC50 (BT-474): 4.03
Activity (SK-BR-3 [3]): 57%
Activity (SK-BR-3 [4]): Active
Activity (SK-BR-3 [5]): Active
Activity (MCF7 [6]): Active
Activity (Jurkat): Active
Activity [7]: 17%
viability at 50 µM [8]: 27%
Activity [9]: 10.1%
Activity [10]: 11.1%
Activity [11]: 55.6%
Activity [12]: 0.8%
Activity [13]: 0.5%
